First the molecules themselves.
B1: tRNA (parent)
chain: GUUCCGUUGGCGUAAUGGUAACGCGUCUCCCUCCUAAGGAGAAGACUGCGGGUUCGAGUCCCGUACGGAACG

Variants at the floor of the assay were thinned out.

Variants of B1 are the subject of this data set. Description: yeast fitness relative to wild type (ratio to wild type); higher = fitter; tRNA-Arg(CCU), competitive growth, 37 C, YPD. The procedure, abridged: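 Changes in genotype frequencies gave Darwinian fitness relative to wild type. Frequencies were read by 100-nucleotide paired-end sequencing of gene amplicons before and after pooled Saccharomyces cerevisiae strains, carrying tRNA-Arg(CCU) gene variants at the native locus, were competed in YPD at 37°C for 24 hours in six replicates. A genotype was kept only with ≥ 100 starting reads, and estimates < 0.5 were set to 0.5.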
As to G6A C30U C49A, the yeast fitness is not above 0.5.

Take U19C C62U: the yeast fitness amounted to 0.925.

As for C4G C61G, the yeast fitness is 0.659.

With G6A A57C G63A A65C A70C, the yeast fitness was not above 0.5.

As for C29G C60G, the yeast fitness was determined as 0.851.

Turning to C31G C34U C55U G63A, the yeast fitness is not above 0.5.

Regarding G10A G17C C22U C30G C33G C61A A69U, the yeast fitness is not above 0.5.

In the case of C5G C31A G67C, the yeast fitness was determined as 0.62.

On to G6A C24G G50A, for which the yeast fitness was not above 0.5.

Turning to U3G A20C G44C U47C C61U, the yeast fitness is not above 0.5.

Turning to U8C C27U C31A G68A, the yeast fitness is not above 0.5.

In the case of C22A A40C G50C, the yeast fitness came to 0.908.

With C11U C22A C24G A36G G39C C55U C66U, the yeast fitness is not above 0.5.

Consider U16A G18C G39A G52A, for which the yeast fitness was not above 0.5.

Regarding C5U G68C, the yeast fitness worked out at 0.842.

For C4A C61G G63A, the yeast fitness is not above 0.5.

As for C55G C66U A69C, the yeast fitness was not above 0.5.

Regarding G17A G18A U26C A42C C55U, the yeast fitness was not above 0.5.

In the case of C4G C24A C46U U64C, the yeast fitness was not above 0.5.

Turning to G25C G38A A65G, the yeast fitness came to 1.04.

For C4U U35C C61A, the yeast fitness is 0.555.

Turning to U7A U8A G67C, the yeast fitness was not above 0.5.

As to C5G U13G C24G, the yeast fitness was not above 0.5.

With U3G C24U C34U A40G C55G, the yeast fitness was not above 0.5.

Take U26A C27G C30G A36U G38C C46U C49G A65U: the yeast fitness was 0.573.

In the case of U28C C61U, the yeast fitness is 0.874.

In the case of G6A C22U C33A C55U C61A, the yeast fitness is not above 0.5.

With A21G G56U G58C A69U, the yeast fitness was not above 0.5.

With C5G G23A C61A, the yeast fitness was 0.529.

As to C4G G6A A21C U53A U54A, the yeast fitness was not above 0.5.

On to C29A G51A, for which the yeast fitness turned out to be 0.544.

In the case of G6C A15G U54G C55U, the yeast fitness is not above 0.5.

Regarding U8A U16A C27G C31A U59C C61U, the yeast fitness is not above 0.5.

On to U19C A36C G39A C62G, for which the yeast fitness is not above 0.5.

For the variant G23C G39A C62G, the yeast fitness was not above 0.5.

Consider G56C A57G C61G C66U A69G, for which the yeast fitness was not above 0.5.

As for C30U U54A G68U, the yeast fitness is not above 0.5.

On to C5A G17C C30A A65C, for which the yeast fitness is not above 0.5.

Turning to C11U G25A A57C C60U G67C, the yeast fitness was not above 0.5.

Turning to C5U C11G C33A, the yeast fitness came to 0.557.

Turning to C24G C30A A40C A57G C61U, the yeast fitness was not above 0.5.

For the variant C27G C33A G48A G51C, the yeast fitness is not above 0.5.

For G41C C61U G67A, the yeast fitness is not above 0.5.

As to A15C G25A U26C A69U, the yeast fitness was not above 0.5.

As to U2A U16G G23C C31U A36U U59A, the yeast fitness was not above 0.5.

Consider G6C C24A, for which the yeast fitness was 0.525.

In the case of A36U C49G A69U, the yeast fitness is not above 0.5.

Turning to C11A A45G U53G, the yeast fitness is not above 0.5.

With C30U U54A C66U A70C, the yeast fitness was not above 0.5.

For the variant G18A G48C C49A U53A G56A G58C, the yeast fitness is not above 0.5.

Turning to C30U G38C C55A G67A, the yeast fitness was not above 0.5.

On to C5U U32G, for which the yeast fitness amounted to 0.669.

C29U C33G G44C: the yeast fitness is not above 0.5.

Consider U19G U32C G52A G58C, for which the yeast fitness was not above 0.5.

As for A14U A40U G58C, the yeast fitness was 0.547.

A14C C22A C46A C66U: the yeast fitness was not above 0.5.

As to C22U G48A, the yeast fitness came out at 0.89.

In the case of C11G A20U G38C G50A, the yeast fitness is 0.569.

For the variant G25C C49U G67U G68C A69U, the yeast fitness is not above 0.5.

Consider G6C C30G A36C G58A, for which the yeast fitness was not above 0.5.

As to U35A A36G A40U A42U C55G, the yeast fitness is not above 0.5.

On to C11G C29A A43C C66A, for which the yeast fitness is not above 0.5.

On to A20U A36G C49U C55G, for which the yeast fitness was determined as 0.501.

Turning to G6C C11A C22U U47C C66A, the yeast fitness is not above 0.5.

Turning to C5U A21U C30G A42G U59C C66G G68A, the yeast fitness was not above 0.5.

With G18C A37U G48C C49A, the yeast fitness is not above 0.5.

As to C4U G10A C24U G67A, the yeast fitness was determined as 0.751.

For the variant C5U C11A A14G, the yeast fitness is not above 0.5.

Regarding C46U U59A, the yeast fitness was 0.877.

For C55G C60U, the yeast fitness was not above 0.5.

For the variant C5U C33U C61U, the yeast fitness amounted to 0.632.

As to G23C A43U G56A, the yeast fitness was 0.628.

On to U8C A36U G38A A65C, for which the yeast fitness was 0.579.

As for C34G A42G G48C, the yeast fitness amounted to 0.531.

Regarding C22G A45U U47A, the yeast fitness was not above 0.5.

Turning to G56A A65G C66U, the yeast fitness was found to be 0.763.

As for C27U G56C C66U, the yeast fitness was not above 0.5.

C22U C34G G39A: the yeast fitness is not above 0.5.

As for C5U C31U C61A, the yeast fitness is 0.552.

Regarding G18A G41A C66G, the yeast fitness is not above 0.5.

Consider G38C A40C U53C, for which the yeast fitness came to 0.639.

Consider G17C C34U C61U G67A, for which the yeast fitness is not above 0.5.

As for C5U C11G U19G C24G C30U, the yeast fitness came out at 0.547.

G18A C33U: the yeast fitness was not above 0.5.

In the case of G23C A65C, the yeast fitness came to 0.619.

Consider C4A U35C C66A, for which the yeast fitness is not above 0.5.

With C22U C27G A40C, the yeast fitness stood at 0.55.

Consider A20G U32C G67C, for which the yeast fitness was determined as 0.735.

Take U8A C46A U54C: the yeast fitness came out at 0.666.

On to C4U G18A A21C A65C, for which the yeast fitness is not above 0.5.

For the variant A42U U47A, the yeast fitness came out at 0.789.

As for C5G A42C G68U, the yeast fitness is 0.593.

A14G A40U G58C: the yeast fitness stood at 0.706.

Regarding U2A G17C C49U, the yeast fitness was 0.571.

Turning to A15U A20C G50C, the yeast fitness is not above 0.5.

As for C5U C24A G41A A69C, the yeast fitness is not above 0.5.

Turning to C31A C62G G63A C66G A69G, the yeast fitness was not above 0.5.

On to G12C A65U G68U, for which the yeast fitness is 0.653.

Take C22U A42G A45C C55G: the yeast fitness is not above 0.5.

Consider U2C A15C C22A C31U C55A, for which the yeast fitness was not above 0.5.

Consider A37U A69C, for which the yeast fitness was 0.796.

Consider U47A C49G A69U, for which the yeast fitness was determined as 0.577.

As for U16A C29U A45G C46U A69U, the yeast fitness was not above 0.5.

Consider A40U C49G, for which the yeast fitness amounted to 0.811.

Consider A40U C49A, for which the yeast fitness was determined as 0.638.

For U3C C49U A70C, the yeast fitness was found to be 0.751.

Turning to G9C A14C A57G, the yeast fitness is not above 0.5.

U13C U16G C27G C49A C60A: the yeast fitness was not above 0.5.

In the case of C29U U59C, the yeast fitness came out at 0.868.

Turning to C22G C24U C31U A40U U59A C61A, the yeast fitness is not above 0.5.

As for A15C A21U C24A C33A C66A, the yeast fitness was not above 0.5.

Take U7G C29G G52C A57U: the yeast fitness is not above 0.5.

G9C C27U U47C C55U C62G A65G A69U: the yeast fitness was not above 0.5.

As for C60G, the yeast fitness worked out at 0.664.

Regarding G17A G48C G56C, the yeast fitness is 0.575.

In the case of A15G C46U A70U, the yeast fitness was found to be 0.829.

Take U32A A36G G39C G50A U64C: the yeast fitness is not above 0.5.

As for C30G C66U, the yeast fitness was determined as 0.606.

On to G12A C31G C34A, for which the yeast fitness was found to be 0.585.

Turning to C46U A57C, the yeast fitness amounted to 0.638.

Take U7A A45C G68A: the yeast fitness was not above 0.5.

On to U2C U8C G44A U53C A70U, for which the yeast fitness was not above 0.5.

Take G18C C27A: the yeast fitness is 0.555.

Turning to A37C C49U G51A, the yeast fitness was not above 0.5.

Turning to U3C A21G U32C A43U, the yeast fitness is 0.722.

As for U2A C5A C60A, the yeast fitness was not above 0.5.

For the variant G9A G50C A69U, the yeast fitness turned out to be 0.752.

On to A15U A40U G52A, for which the yeast fitness is not above 0.5.

As for C30A A36C G52A, the yeast fitness was not above 0.5.

Take A36U C46G U54C C62A A69C: the yeast fitness was not above 0.5.

As for A37C C49U U54G, the yeast fitness is not above 0.5.

As to U2A A65U, the yeast fitness is 0.812.

With C29U A45U C61U, the yeast fitness amounted to 0.644.

For the variant C5U U13A C29G C31A, the yeast fitness was 0.593.

For the variant A15G C30G A40U A42C C49G, the yeast fitness is not above 0.5.

U7A U8A G10C C27G C34G U35C C55U: the yeast fitness is not above 0.5.

C29U C30U U59A: the yeast fitness was not above 0.5.

As for G6A G12C U16C A21U, the yeast fitness is 0.532.

As to C27G G48A G67C A69U, the yeast fitness was 0.525.

A15G G17C C34U C60A: the yeast fitness was not above 0.5.

With U13C A20U C62U, the yeast fitness is 0.731.

On to A36G G63A, for which the yeast fitness is 0.944.

C30U A37C C46U: the yeast fitness was found to be 0.666.

Take U26A G67U: the yeast fitness came out at 0.632.

With C4U C11G C30G, the yeast fitness is not above 0.5.

Regarding C22A A37C A65G C66U, the yeast fitness is not above 0.5.

On to C5U C30U G44C G67C, for which the yeast fitness was not above 0.5.

A14G C29G U47G G58A: the yeast fitness is not above 0.5.

For G23C C60G G68C, the yeast fitness is not above 0.5.

With U7C A14G G17A A69U A70U, the yeast fitness amounted to 0.594.

For the variant C11G A36C A43U, the yeast fitness was not above 0.5.

For C4U C30A U35C, the yeast fitness amounted to 0.77.

With G17A C31U U35C G56A A57G, the yeast fitness is not above 0.5.

As to C5A A43C A45U U53C, the yeast fitness came out at 0.615.

As to C11U A15C C29U A37G, the yeast fitness came to 0.535.

U2C G6A U16A: the yeast fitness was found to be 0.65.

As for C34U U53C A69C, the yeast fitness is not above 0.5.

As to U8A A42C, the yeast fitness came to 0.648.

For the variant C11G C22A, the yeast fitness is 0.608.

As for C5G U35A G44C C66U G67U A70G, the yeast fitness was 0.542.

Regarding A15G G18A G58C A69U, the yeast fitness was not above 0.5.

With A40U C55A G56C, the yeast fitness was not above 0.5.

Consider G6C G23C C24U G68A, for which the yeast fitness came out at 0.689.

Regarding C31A A69U, the yeast fitness is 0.856.

Consider A15U C22A G23A C24A G56C, for which the yeast fitness is not above 0.5.

On to U16G C22G A43G C46G G56C A69G, for which the yeast fitness is not above 0.5.

As to G10C C29A A40U C62G, the yeast fitness is not above 0.5.

The record behind these values is the RNAGym collection of RNA variant scans (doi:10.1126/science.aae0568).
